Screening results as filed in PubChem.
TNAP act mid DEA = activators of human TNAP at intermediate phosphate acceptor; AID 813; 64,000 tested, under 10 active; purified TNAP, CDP-star luminescence, 100 mM DEA, 30 min; stronger effect = higher value; scale: 0 levamisole-inhibited, 1 vehicle-only enzyme; P05186; activation factor at 20 µM;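 active means activation factor of at least 2 at 20 µM, relative to controls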
D1 mod = allosterically modulates the human D1 dopamine receptor; B-score at 10 µM; actives 5.9% (n = 58,000); HEK293 D1, CRE-luciferase, dopamine EC30 potentiation; actives deviate in either direction; P21728;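 active means luminescence count or its row- and column-corrected plate score outside the 99.7% band of the plate's sample wells, on either side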
M1 agonist = activates the M1 muscarinic receptor. CHO-M1 cells, Fluo-4 calcium fluorescence, agonist mode; stronger effect = higher value. B-score at 10 µM. actives 3% (n = 64,000);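 active means fluorescence rise, raw or as B-score row- and column-corrected plate score, outside the 99.7% band of its plate's samples, either direction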
S1P3 agonist = S1P3 (human) receptor agonism. Q99500. S1P3 NFAT-BLA reporter cells, FRET ratio; relative to 1 µM S1P, basal subtracted. activation, % at 4.5 µM. actives 0.1% (n = 60,000);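 active means activation above the screen-wide mean plus 3 SD, cut at about 4.5% in these data, passing the limit was not always enough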
Target sequence (Q99500 whole entry, looked up): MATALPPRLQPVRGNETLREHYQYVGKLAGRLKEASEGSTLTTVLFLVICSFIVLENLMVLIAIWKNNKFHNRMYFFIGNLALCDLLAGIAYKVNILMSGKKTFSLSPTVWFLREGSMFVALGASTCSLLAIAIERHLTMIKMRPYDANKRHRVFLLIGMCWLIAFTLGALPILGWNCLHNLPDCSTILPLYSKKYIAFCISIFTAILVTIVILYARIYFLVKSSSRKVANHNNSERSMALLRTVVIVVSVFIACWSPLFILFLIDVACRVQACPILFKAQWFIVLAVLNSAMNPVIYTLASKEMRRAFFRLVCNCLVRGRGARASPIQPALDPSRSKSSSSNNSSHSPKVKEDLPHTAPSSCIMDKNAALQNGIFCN
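Measure – % activation relative to 1 µM S1P (100%), per plate · System – stable CHO line with human S1P3, Gα16, NFAT-BLA reporter · Timing – cells plated overnight, compound 4 h 37 °C, substrate 2 h RT · Technique – fluorescent BLA substrate, ex 405 nm, em 460/535 nm ratio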
M1 antagonist = antagonists of rat M1 muscarinic receptor | B-score at 10 µM | actives 3.4% (n = 64,000) | CHO-M1 cells, Fluo-4 calcium, ACh EC80 antagonist mode; stronger effect = lower value;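 active means calcium fluorescence response, raw or row-and-column corrected B-score, differing from the plate sample mean either way at a set confidence level, mostly lower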
S1P1 ag-PAM = agonists and agonism potentiators of human S1P1 receptor; P21453; S1P1 CRE-bla cells, forskolin, beta-lactamase FRET, potentiator mode; S1P1 agonist co-added at EC20, 2 nM; 100% = saturating reference agonist, 0% = basal; activation, % at 9.5 µM; actives 0.57% (n = 56,000); AID 449;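 active means activation above a cutoff set at the mean activation of all tested compounds plus 3 SD, cut at about 54% in these data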;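 further: forskolin at 4 µM as EC80 and the EC20 agonist is SEW2871; 100% = SEW2871 at its EC100 plus forskolin at EC80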
D1 PAM confirm = D1 receptor (human) allosteric modulation, confirmed | luminescence at 10 µM | shares compounds with D1 mod | AID 642 | actives 88% (n = 2,200) | HEK293 D1 CRE-luciferase, dopamine EC30 potentiation; stronger effect = higher value;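 active means luminescence in either of two replicates above the same-plate mean plus 3 SD of the low-dose dopamine control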
D1 no dopamine = secondary test of D1 modulators: activity without dopamine; actives 0.8% (n = 1,900); AID 646; HEK293 D1 CRE-luciferase, luminescence, no dopamine; stronger effect = higher value; luminescence at 10 µM; shares compounds with D1 mod; in the data active means luminescence above about 3900
Isoprot counter = counter-screen for D1 modulators: isoproterenol response in HEK293 cells. shares compounds with D1 mod. HEK293 D1 CRE-luciferase, isoproterenol EC30 counter-screen; stronger effect = higher value. luminescence at 10 µM. actives 63% (n = 2,200). AID 647;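 active means luminescence in either replicate above plate mean of wells with a partly effective reference agonist dose plus 3 SD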;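 further: isoproterenol raises cAMP through native beta-adrenoceptor Gs so signal bypasses D1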
Starred values were filed as active, the others as inactive. This is a sample that favours compounds with a hit; in the whole collection about 11% have one here.

`CN(C)S(=O)(=O)NCc1ccc2c(c1)OCO2` gave TNAP act mid DEA 1, D1 mod 0.31, M1 agonist 0.025, S1P3 agonist -1, M1 antagonist 0.049 and S1P1 ag-PAM -2.
CCSc1oc(-c2cccs2)nc1S(=O)(=O)c1ccccc1 was read as TNAP act mid DEA 0.8, D1 mod 15*, M1 agonist -0.34, S1P3 agonist -1, M1 antagonist -0.36, S1P1 ag-PAM -4, D1 PAM confirm 18740*, D1 no dopamine 1592 and Isoprot counter 3712*.
O=C(CCCc1c[nH]c2ccccc12)N1CCOCC1 was read as TNAP act mid DEA 1, M1 agonist 0.0079, S1P3 agonist 0, M1 antagonist -0.18 and S1P1 ag-PAM 7.
Screening Cc1ccc(NC(=O)CC2SC3=NCCN3C2=O)cc1 (stereo not given) returned TNAP act mid DEA 1, D1 mod 5.5*, M1 agonist 0.023, M1 antagonist -1.4, D1 PAM confirm 6908 and Isoprot counter 2520.
COc1ccc(Cc2nnc(-c3cccc(C)c3)o2)cc1OC was read as TNAP act mid DEA 0.9, D1 mod 4.3*, M1 agonist -1.9, S1P3 agonist 0, M1 antagonist 0.16, S1P1 ag-PAM -6, D1 PAM confirm 13948*, D1 no dopamine 1620 and Isoprot counter 4072*.
`CSc1nc2c(c(=O)[nH]c(=O)n2C)n1C/C=C(\C)Cl` gave TNAP act mid DEA 0.9, D1 mod 15*, M1 agonist 1.1, S1P3 agonist -1, M1 antagonist 0.29, S1P1 ag-PAM -32, D1 PAM confirm 24712*, D1 no dopamine 1588 and Isoprot counter 6020*.
Screening COc1ccc(-c2nn3c(-c4ccccc4)nnc3s2)cc1 returned TNAP act mid DEA 1, D1 mod 5.5*, M1 agonist 0.27, S1P3 agonist -1, M1 antagonist -0.71, S1P1 ag-PAM -8, D1 PAM confirm 11796*, D1 no dopamine 1844 and Isoprot counter 3672*.
For COC(=O)CCSCc1cn2cc(Cl)ccc2n1 the results were TNAP act mid DEA 0.9, D1 mod -2.4, M1 agonist -0.26, S1P3 agonist -1, M1 antagonist -0.32 and S1P1 ag-PAM -8.
For COc1ccc(Cc2nn3c(-c4cc(OC)c(OC)c(OC)c4)nnc3s2)cc1 the results were TNAP act mid DEA 0.9, D1 mod 4.7*, M1 agonist 1.3, S1P3 agonist 0, M1 antagonist 0.027, S1P1 ag-PAM -41, D1 PAM confirm 8960*, D1 no dopamine 1520 and Isoprot counter 3956*.
`COc1ccc(C(=O)COC(=O)CSCc2c(C)noc2C)cc1OC` gave TNAP act mid DEA 1, D1 mod 7.6*, M1 agonist -1.6, S1P3 agonist 0, M1 antagonist -0.26, S1P1 ag-PAM -10, D1 PAM confirm 17860*, D1 no dopamine 1868 and Isoprot counter 4232*.
Screening Cc1c(-c2cccs2)[n+](=O)c2c(n1[O-])CCCC2 returned TNAP act mid DEA 0.9, D1 mod -0.68, M1 agonist -0.021, S1P3 agonist -3, M1 antagonist 0.021 and S1P1 ag-PAM -8.
For C=CCn1c(C)cc(C(=O)CSc2nnc(Cc3ccccc3)o2)c1C the results were TNAP act mid DEA 0.9, M1 agonist 0.18 and M1 antagonist -0.14.
N#Cc1c(-c2ccccc2)cc(-c2ccco2)c(C#N)c1N was read as TNAP act mid DEA 0.9, D1 mod 2.9*, M1 agonist -1.7, M1 antagonist -0.0039, D1 PAM confirm 6724* and Isoprot counter 2312.
